Test results taken from ChEMBL document CHEMBL4689842, “EUbOPEN Chemogenomics Library wave 1” (2021).

System: U2OS
Assay: Multiplex assay against U2OS
Type: toxicity, cell-based
Conditions: human
How it was run: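 Compound was added to live cells that had been stained at seeding with Hoechst33342, BioTracker Green Microtubule Cytoskeleton Dye, MitoTracker Red and Annexin V Alexa Fluor 680, and imaging followed on a CQ1 microscope at 37°C and 5% CO2. CellPathfinder machine-learning gating divided cells into Hoechst high-intensity objects or normal cells, normal cells into healthy, pyknosed or fragmented nuclei, and pyknosed cells into mitotic or apoptotic. Tubulin, mitochondrial-mass and membrane-permeability phenotypes are per cents of healthy-nucleus cells.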

[1] = 12 h, 1 µM, compound concentration 1 uM, replicate 1
[2] = 12 h, 1 µM, compound concentration 1 uM, replicate 2
[3] = 12 h, 10 µM, compound concentration 10 uM, replicate 1
[4] = 12 h, 10 µM, compound concentration 10 uM, replicate 2
[5] = 24 h, 1 µM, compound concentration 1 uM, replicate 1
[6] = 24 h, 1 µM, compound concentration 1 uM, replicate 2
[7] = 24 h, 10 µM, compound concentration 10 uM, replicate 1
[8] = 24 h, 10 µM, compound concentration 10 uM, replicate 2

SMILES: CCN(CC)CCCCNc1ncc2cc(-c3cc(OC)cc(OC)c3)c(NC(=O)NC(C)(C)C)nc2n1 [PD-173074]
- Population Apoptotic (%) [1]: 53%
- Population Fragmented Nuclei (%) [1]: 27%
- Population Healthy Nuclei (%) [1]: 4%
- Population Hoechst High Intensity Objects (%) [1]: 56%
- Population Membrane Permeable-Phenotype (%) [1]: 66%
- Population Mitochondria Different-Phenotype (%) [1]: 16%
- Population Mitotic Cells (%) [1]: 46%
- Population Normal (%) [1]: 43%
- Population Pyknosed Nuclei (%) [1]: 67%
- Population Tubulin-Different-Phenotype (%) [1]: 33%
- Total Cell Count [1]: 280
- Population Apoptotic (%) [2]: 54%
- Population Fragmented Nuclei (%) [2]: 31%
- Population Healthy Nuclei (%) [2]: 11%
- Population Hoechst High Intensity Objects (%) [2]: 55%
- Population Membrane Permeable-Phenotype (%) [2]: 64%
- Population Mitochondria Different-Phenotype (%) [2]: 29%
- Population Mitotic Cells (%) [2]: 45%
- Population Normal (%) [2]: 44%
- Population Pyknosed Nuclei (%) [2]: 57%
- Population Tubulin-Different-Phenotype (%) [2]: 47%
- Total Cell Count [2]: 186
- Population Fragmented Nuclei (%) [3]: 20%
- Population Healthy Nuclei (%) [3]: 52%
- Population Hoechst High Intensity Objects (%) [3]: 19%
- Population Membrane Permeable-Phenotype (%) [3]: 39%
- Population Mitochondria Different-Phenotype (%) [3]: 27%
- Population Normal (%) [3]: 80%
- Population Pyknosed Nuclei (%) [3]: 26%
- Population Tubulin-Different-Phenotype (%) [3]: 92%
- Total Cell Count [3]: 206
- Population Apoptotic (%) [4]: 21%
- Population Fragmented Nuclei (%) [4]: 33%
- Population Healthy Nuclei (%) [4]: 34%
- Population Hoechst High Intensity Objects (%) [4]: 30%
- Population Membrane Permeable-Phenotype (%) [4]: 37%
- Population Mitochondria Different-Phenotype (%) [4]: 51%
- Population Mitotic Cells (%) [4]: 78%
- Population Normal (%) [4]: 69%
- Population Pyknosed Nuclei (%) [4]: 31%
- Population Tubulin-Different-Phenotype (%) [4]: 73%
- Total Cell Count [4]: 129
- Population Apoptotic (%) [5]: 70%
- Population Fragmented Nuclei (%) [5]: 17%
- Population Healthy Nuclei (%) [5]: 8%
- Population Hoechst High Intensity Objects (%) [5]: 60%
- Population Membrane Permeable-Phenotype (%) [5]: 71%
- Population Mitochondria Different-Phenotype (%) [5]: 28%
- Population Mitotic Cells (%) [5]: 29%
- Population Normal (%) [5]: 39%
- Population Pyknosed Nuclei (%) [5]: 74%
- Population Tubulin-Different-Phenotype (%) [5]: 57%
- Total Cell Count [5]: 298
- Population Apoptotic (%) [6]: 71%
- Population Fragmented Nuclei (%) [6]: 30%
- Population Healthy Nuclei (%) [6]: 15%
- Population Hoechst High Intensity Objects (%) [6]: 63%
- Population Membrane Permeable-Phenotype (%) [6]: 84%
- Population Mitochondria Different-Phenotype (%) [6]: 38%
- Population Mitotic Cells (%) [6]: 28%
- Population Normal (%) [6]: 36%
- Population Pyknosed Nuclei (%) [6]: 53%
- Population Tubulin-Different-Phenotype (%) [6]: 69%
- Total Cell Count [6]: 168
- Population Apoptotic (%) [7]: 35%
- Population Fragmented Nuclei (%) [7]: 16%
- Population Healthy Nuclei (%) [7]: 54%
- Population Hoechst High Intensity Objects (%) [7]: 17%
- Population Membrane Permeable-Phenotype (%) [7]: 20%
- Population Mitochondria Different-Phenotype (%) [7]: 48%
- Population Mitotic Cells (%) [7]: 64%
- Population Normal (%) [7]: 82%
- Population Pyknosed Nuclei (%) [7]: 29%
- Population Tubulin-Different-Phenotype (%) [7]: 74%
- Total Cell Count [7]: 202
- Population Apoptotic (%) [8]: 45%
- Population Fragmented Nuclei (%) [8]: 26%
- Population Healthy Nuclei (%) [8]: 33%
- Population Hoechst High Intensity Objects (%) [8]: 21%
- Population Membrane Permeable-Phenotype (%) [8]: 18%
- Population Mitochondria Different-Phenotype (%) [8]: 52%
- Population Mitotic Cells (%) [8]: 54%
- Population Normal (%) [8]: 78%
- Population Pyknosed Nuclei (%) [8]: 40%
- Population Tubulin-Different-Phenotype (%) [8]: 59%
- Total Cell Count [8]: 113
